Source: paper PMC3401475 (Nucleic Acids Research, 2012)

Tests used:
human fibroblast cells = test: MTT cell viability, human fibroblasts; format: cell-based; conditions: at concentrations up to 500 µM
[1] = Relative fluorescence quantum yield; format: physicochemical; conditions: in methanol, excitation 362 nm
(CUG)10 RNA = test: SPR binding to
Method in brief: (§1)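 Streptavidin coupled to both flow cells of a CM5 dextran chip after EDC/NHS activation. 5'-Biotin RNA captured at 200–1000 RU; reference cell biotin-blocked. Compound concentrations flowed in HBS-N (0.01 M HEPES, 0.15 M NaCl, pH 7.4) […]. Dissociation ≥200 s, then 0.5 or 1 M NaCl regeneration. Duplicate injections, buffer-blank subtracted. Global 1:1 Langmuir fit. KD averaged over two chips with different RNA densities. t1/2 = ln2/koff.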

(CCUG)10 RNA = test: SPR binding to
Method in brief: as §1

C2C12 mouse myoblasts = test: MTT cell toxicity, mouse myoblasts; format: cell-based; conditions: 48 h, all concentrations tested
Method in brief: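 C2C12 myoblasts in DMEM (10% FBS, 1% penicillin–streptomycin) grown to ~80% confluence at 37°C under CO2. Compound at varying concentrations (up to 1 mM), 48 h, 37°C. MTT in medium added for 4 h at 37°C, then isopropanol solubilisation; absorbance read at 600 nm.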

CCc1nc2cc3ccccc3cc2cc1C(=O)O [Compound 2, ethylbenzo[g]quinoline carboxylic acid]
toxicity by MTT assay (human fibroblast cells): no toxicity | fluorescence quantum yield relative to quinine sulfate [1]: 0.64 | Apparent KD ((CUG)10 RNA; (CUG)10, HBS-N pH 7.4, average of two titrations): complete lack of binding

NC[C@@H]1O[C@H](O[C@H]2[C@@H](O)[C@H](O[C@@H]3[C@@H](O)[C@H](N)C[C@H](N)[C@H]3O[C@H]3O[C@H](CN)[C@@H](O)[C@H](O)[C@H]3N)O[C@@H]2CO)[C@H](N)[C@@H](O)[C@@H]1O [Neomycin, Neomycin B]
Residence time t1/2 ((CCUG)10 RNA; (CCUG)10, t1/2 = ln2/kd): 4 s | Kd ((CCUG)10 RNA; read-out: Apparent KD, (CCUG)10, HBS-N pH 7.4, average of two titrations): 1960 nM | Residence time t1/2 ((CUG)10 RNA; (CUG)10, t1/2 = ln2/kd): 14 s | Kd ((CUG)10 RNA; read-out: Apparent KD, (CUG)10, HBS-N pH 7.4, average of two titrations): 409 nM

CO[C@@]12[C@H](COC(N)=O)C3=C(C(=O)C(C)=C(N)C3=O)N1C[C@@H]1N[C@@H]12 [mitomycin C]
toxicity by MTT assay (C2C12 mouse myoblasts): significant toxicity
